Structures are written as SMILES. Activity calls are given as the source filed them. The calls are words filed in the database; no cut-off is given here. Where a SMILES comes first, the peptide text is derived from it. Bridges are numbered along the chain shown (N, C = ends). Some results are limits rather than exact numbers.

Series [1] can be described thus: Drug uptake in ICR mouse serum at 10 mg/kg, po after 4 hrs. It counts as ADME, organism-based. The settings on record: read-out: Drug uptake. The gist of the method:
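Peptide was given orally at 10 mg/kg, and its serum concentration was measured 4 h later.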

For series [2], the target named is T1, Serine protease 1 (Bos taurus) (UniProt P00760).
T1 sequence (whole entry): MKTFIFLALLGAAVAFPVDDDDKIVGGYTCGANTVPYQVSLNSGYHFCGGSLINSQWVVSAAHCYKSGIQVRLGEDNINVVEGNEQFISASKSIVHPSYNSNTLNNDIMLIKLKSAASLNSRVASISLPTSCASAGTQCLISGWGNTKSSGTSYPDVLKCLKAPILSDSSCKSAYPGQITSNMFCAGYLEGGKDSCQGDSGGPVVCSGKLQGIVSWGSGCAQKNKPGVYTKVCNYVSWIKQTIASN
In words: Inhibition of bovine beta-trypsin up to 100 uM using BAPNA as substrate preincubated for 15 mins followed by substrate addition measured over 60 mins by spectrometric method. The method in brief: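 Trypsin activity was measured at 37°C with the chromogenic substrate BAPNA (N-α-benzoyl-DL-arginine 4-nitroanilide), reading absorbance at 405 nm. […] Runs were in triplicate, reported as mean ± SD.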

The target of the next series is T2, Serine protease 1 (Bos taurus, UniProt P00760).
T2 sequence (P00760 whole entry): T1 sequence (whole entry)
In words: Inhibition of bovine beta-trypsin using BAPNA as substrate preincubated for 15 mins followed by substrate addition measured over 60 mins by Dixon plot analysis.

The nature of series [3]: Stability of the compound assessed as trypsin (unknown origin)-mediated compound degradation at enzyme to peptide ratio of 1:50 after 6 hrs by HPLC-MS analysis. It counts as ADME. The settings on record: human. The gist of the method:
(§1)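 Peptides were boiled at 100 °C, exposed to hydrochloride solution, or incubated with proteases for up to 6 h. Integrity was determined by HPLC and MS.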

The nature of series [4]: Stability of the compound assessed as pepsin (unknown origin)-mediated compound degradation at enzyme to peptide ratio of 1:50 after 6 hrs by HPLC-MS analysis. It counts as ADME. The conditions noted are these: human; for Stability: 6 h. The gist of the method: as §1
Series [5] in a line: Stability in pH 7 phosphate buffer at 0.1 mM at 100 degC after 6 hrs by HPLC-MS analysis. It counts as physicochemical. The settings on record: read-out: Stability. The gist of the method: as §1
Series [6] can be described thus: Stability in 0.2 M aqueous HCl after 6 hrs by HPLC-MS analysis. The conditions noted are these: read-out: Stability. It counts as physicochemical. The method in brief: as §1
Series [7] can be described thus: Metabolic stability in human serum assessed as parent compound remaining after 6 hrs by UPLC method. It counts as ADME, cell-free. The conditions noted are these: read-out: Stability. The method in brief: (§2)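 Peptides were incubated in human serum for up to 6 h, sampled at time points, and the intact fraction was expressed relative to 0 h. Runs were in triplicate, reported as mean ± SD.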

For another series, the target named is T3, B1 bradykinin receptor (Homo sapiens, UniProt P46663).
T3 sequence (P46663 whole entry): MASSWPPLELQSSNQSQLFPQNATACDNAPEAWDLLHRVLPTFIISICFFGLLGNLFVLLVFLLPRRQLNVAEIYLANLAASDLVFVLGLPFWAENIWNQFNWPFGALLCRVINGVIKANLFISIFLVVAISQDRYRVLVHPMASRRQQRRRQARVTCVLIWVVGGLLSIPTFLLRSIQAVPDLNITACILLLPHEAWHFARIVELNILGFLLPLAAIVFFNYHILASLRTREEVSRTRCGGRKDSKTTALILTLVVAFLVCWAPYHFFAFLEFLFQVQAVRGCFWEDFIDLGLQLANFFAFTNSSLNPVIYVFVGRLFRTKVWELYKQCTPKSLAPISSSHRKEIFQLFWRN
In words: Antagonist activity against bradykinin B1 receptor in human HeLa cells assessed as inhibition of Des-Arg9-BK-induced increase in intracellular Ca2+ level by Fluro-4 direct calcium dye based fluorescence assay. It counts as functional, cell-based. The method in brief: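 HeLa cells were pre-loaded with fluo-4 Direct dye and pretreated with peptide at 0 to 10 µM. B1 agonist des-Arg9-BK (100 nM) was then added to raise intracellular Ca2+, read as fluorescence change.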

The test system of series [8] is Mus musculus. In words: Analgesic activity in ICR mouse assessed as increase in pain response latency at 10 mg/kg administered through oral gavage 30 mins prior to test by hot plate assay relative to control. It counts as functional. The gist of the method:
(§3)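 Mouse hot plate test with hind paw-licking as the nociceptive end point. Peptides were given i.p. or p.o. at several doses, with phosphate-buffered saline as the control. Response latency was compared with each animal's baseline latency and expressed as percent increment in response time.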
(Hot-plate and tail-flick tests time the reaction to a heat stimulus.)

The next series concerns HeLa. In words: Cytotoxicity against human HeLa cells up to 40 uM after 24 hrs by PrestoBlue cell viability assay. It counts as cell-based.
The subject of series [9] is Mus musculus. In words: Analgesic activity in ICR mouse assessed as increase in pain response latency at 1 mg/kg,ip measured after 10 mins by hot plate assay relative to control. It counts as functional. The gist of the method:
as §3

Series [10] relates to Mus musculus. In words: Analgesic activity in ICR mouse assessed as increase in pain response latency at 0.03 to 1 mg/kg,ip measured after 10 mins by hot plate assay relative to control. It counts as functional, organism-based. The method in brief:
as §3

Series [11] relates to Mus musculus. In words: Analgesic activity in ICR mouse assessed as increase in pain response latency at 0.3 to 10 mg/kg administered through oral gavage 30 mins prior to test by hot plate assay relative to control. It counts as functional. The gist of the method: as §3
The test system of another series is Serum. In words: Metabolic stability in human serum after 2 hrs by UPLC method. It counts as ADME, cell-free. The method in brief: as §2

As for `CC[C@H](C)[C@@H]1NC(=O)[C@@H]2CCCN2C(=O)[C@@H]2CCCN2C(=O)[C@H]([C@@H](C)CC)NC(=O)[C@H](CO)NC(=O)[C@H](CCCCN)NC(=O)[C@H]([C@@H](C)O)NC(=O)[C@@H]2CSSC[C@H](NC1=O)C(=O)N[C@@H](CCCCN)C(=O)N[C@@H](CCCNC(=N)N)C(=O)N1CCC[C@H]1C(=O)N1CCC[C@H]1C(=O)NCC(=O)N[C@@H](Cc1ccccc1)C(=O)N[C@@H](CO)C(=O)N1CCC[C@H]1C(=O)N[C@@H](CC(C)C)C(=O)N2` (cyclo(CKRPPGFSPLCTKSIPPI); disulfide 1-11), the concentration at 4 h in series [1] is 11.5 µM. In series [2], the inhibition entry is “Active”. For the same compound, affinity on Serine protease 1 was put at a Ki of 5.12 nM. For the same compound, the Stability entry in series [3] and in [4] was “Stable” each time. Further, the remaining at 6 h, 100 µM in series [5] is greater than 80%. In addition, the remaining at 6 h in series [6] is greater than 80%; in [7] it was greater than 90%. Moreover, the half-inhibitory concentration (IC50) on B1 bradykinin receptor came out at 2000 nM. Moreover, the Activity with Mus musculus [8] was 71%; in the series on HeLa, “Non-Toxic”; with Mus musculus [9], 125%.
`CC[C@H](C)[C@@H]1NC(=O)[C@@H]2CCCN2C(=O)[C@@H]2CCCN2C(=O)[C@H]([C@@H](C)CC)NC(=O)[C@H](CO)NC(=O)[C@H](CCCCN)NC(=O)[C@H]([C@@H](C)O)NC(=O)[C@@H]2CSSC[C@H](NC1=O)C(=O)N[C@@H](Cc1ccccc1)C(=O)N1CCC[C@H]1C(=O)N[C@@H](CC(=O)O)C(=O)NCC(=O)N[C@@H](CCCNC(=N)N)C(=O)N2`: the outcome in the series with Mus musculus [10] and with Mus musculus [11] was inactive. Moreover, the inhibition entry in [2] was “Active”. For the same compound, the remaining at 6 h, 100 µM in [5] was greater than 80%. In series [6], the remaining at 6 h is greater than 80%. The Activity entry in the series on HeLa is recorded as “Non-Toxic”.
Regarding `CC[C@H](C)[C@@H]1NC(=O)[C@@H]2CCCN2C(=O)[C@@H]2CCCN2C(=O)[C@H]([C@@H](C)CC)NC(=O)[C@H](CO)NC(=O)[C@H](CCCCN)NC(=O)[C@H]([C@@H](C)O)NC(=O)[C@@H](N)CSSC[C@@H](C(=O)N[C@@H](CCCCN)C(=O)N[C@@H](CCCNC(=N)N)C(=O)N2CCC[C@H]2C(=O)N2CCC[C@H]2C(=O)NCC(=O)N[C@@H](Cc2ccccc2)C(=O)N[C@@H](CO)C(=O)N2CCC[C@H]2C(=O)N[C@@H](CC(C)C)C(=O)O)NC1=O` (H-CTKSIPPICKRPPGFSPL-OH; disulfide 1-9), in [2], the inhibition result was “Active”. The Stability entry in [3] and in series [4] was “Unstable” throughout. Also, the remaining at 6 h, 100 µM in [5] was greater than 80%. The remaining at 6 h in [6] is greater than 80%. In addition, in the series with HeLa, the Activity result is reported as “Non-Toxic”.
Take `CC(C)C[C@H](NC(=O)[C@@H]1CCCN1C(=O)[C@H](CO)NC(=O)[C@H](Cc1ccccc1)NC(=O)CNC(=O)[C@@H]1CCCN1C(=O)[C@@H]1CCCN1C(=O)[C@H](CCCN=C(N)N)NC(=O)[C@@H](N)CCCCN)C(=O)O`: the Stability entry in series [3] is “Stable”; with Serum it was “Unstable”. The metabolised at 6 h in [4] (pepsin, read-out: Drug degradation) was greater than 50%. In addition, in [5], the remaining at 6 h, 100 µM is greater than 80%. The remaining at 6 h in series [6] was greater than 80%. Further, the Activity with Mus musculus [11] is less than 10%; in the series with HeLa it was “Non-Toxic”; in the series on Mus musculus [9], 201%.
With `CC(C)C[C@@H]1NC(=O)[C@@H]2CCCN2C(=O)[C@H](CO)NC(=O)[C@H](Cc2ccccc2)NC(=O)CNC(=O)[C@@H]2CCCN2C(=O)[C@@H]2CCCN2C(=O)[C@H](CCCNC(=N)N)NC(=O)[C@H](CCCCN)NC(=O)[C@@H](NC(=O)[C@H](CCCNC(=N)N)NC(=O)CN)CSSC[C@@H](C(=O)N[C@@H](Cc2ccccc2)C(=O)N2CCC[C@H]2C(=O)N[C@@H](CC(=O)O)C(=O)O)NC1=O` (H-GRCKRPPGFSPLCFPD-OH; disulfide 3-13), the Stability entry in [3] and in [4] was “Unstable” in each case. Besides, in series [5], the remaining at 6 h, 100 µM was greater than 80%. Moreover, in [6], the remaining at 6 h is greater than 80%. In addition, in the series on HeLa, the Activity entry is “Non-Toxic”.
As to `CC(C)C[C@@H]1NC(=O)[C@@H]2CCCN2C(=O)[C@H](CO)NC(=O)[C@H](Cc2ccccc2)NC(=O)CNC(=O)[C@@H]2CCCN2C(=O)[C@@H]2CCCN2C(=O)[C@H](CCCNC(=N)N)NC(=O)[C@H](CCCCN)NC(=O)[C@@H]2CSSC[C@H](NC1=O)C(=O)N[C@@H](Cc1ccccc1)C(=O)N1CCC[C@H]1C(=O)N[C@@H](CC(=O)O)C(=O)NCC(=O)N[C@@H](CCCNC(=N)N)C(=O)N2` (cyclo(CFPDGRCKRPPGFSPL); disulfide 1-7), the inhibition result in [2] is “inactive”. The figures for the Stability result in series [3] and in series [4] were “Unstable” and “Stable”, respectively. Also, the remaining at 6 h, 100 µM in series [5] is greater than 80%. In addition, the remaining at 6 h is greater than 80% in series [6] and greater than 90% in series [7]. Further, on B1 bradykinin receptor, the IC50 was 4040 nM. Further, the Activity result in the series with HeLa is “Non-Toxic”.

By Ki is commonly meant a dissociation constant, usually derived from enzyme kinetics or from competition with a known ligand. As a reminder, the IC50 is the concentration at which inhibition is half-maximal.

The values are drawn from ChEMBL document CHEMBL4000179, “An Orally Active Bradykinin B1 Receptor Antagonist Engineered as a Bifunctional Chimera of Sunflower Trypsin Inhibitor” (J Med Chem, 2017).
